# Measured values as given in ChEMBL document CHEMBL1154946, “Synthetic atpenin analogs: Potent mitochondrial inhibitors of mammalian and fungal succinate-ubiquinone oxidoreductase” (Bioorg Med Chem Lett, 2010).
# Activity calls are given as the source filed them. No cut-off for these calls is given here.
# How the values were obtained:
# [1] = test system: Parastagonospora nodorum; assay: Antifungal activity against Septoria nodorum at 200 ppm; format: functional, organism-based
# [2] = Inhibition of bovine heart sub-mitochondrial membrane SQR assessed as ubiquinol-dependent reduction of DCIP after 10 mins by spectrophotometry; design: species or system Bos taurus
# How it was run: (§1)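 Complex II (SQR) activity in sub-mitochondrial membranes from bovine heart or Septoria nodorum, run in plate format. 20 mM succinate serves as electron donor, with decyl ubiquinone as acceptor and DCIP as terminal dye acceptor. The reaction is started by adding succinate and runs 10 min. Read-out is spectrophotometric, giving IC50.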
# [3] = test system: Parastagonospora nodorum; assay: Antifungal activity against Septoria nodorum at 200 ppm by whole plant assay; format: functional, organism-based
# [4] = Inhibition of Septoria nodorum sub-mitochondrial membrane SQR assessed as ubiquinol-dependent reduction of DCIP after 10 mins by spectrophotometry; design: species or system Parastagonospora nodorum; how it was run: as §1
SMILES,IC50 [2] [nM],IC50 [4] [nM],Activity [1],Activity [3]
COc1[nH]cc(C(=O)c2ccccc2Cl)c(=O)c1OC,> 30000,> 30000,inactive,inactive
COc1[nH]cc(C(=O)c2ccc(Cl)cc2)c(=O)c1OC,3400,26700,inactive,inactive
O=C(Nc1ccccc1-c1ccc(Cl)cc1)c1cccnc1Cl [BOSCALID],1790,245,–,–
COc1[nH]c(Br)c(C(=O)c2ccc(Cl)cc2)c(=O)c1OC,1270,1940,inactive,inactive
COc1[nH]cc(C(=O)c2ccccc2Oc2ccccc2)c(=O)c1OC,> 30000,> 30000,inactive,inactive
COc1nc(OC(C)=O)c(C(=O)c2ccc(Cl)cc2)c(OC(C)=O)c1OC,> 30000,> 30000,inactive,inactive
COc1[nH]cc(C(=O)c2cccc(Cl)c2)c(=O)c1OC,6560,> 30000,inactive,inactive
COc1[nH]c(=O)c(C(=O)[C@@H](C)C[C@H](C)[C@@H](Cl)CCl)c(O)c1OC [ATPENIN A5],4,11,–,–
COc1[nH]c(C)c(C(=O)c2ccc(Cl)cc2)c(=O)c1OC,13800,14000,inactive,inactive
CCC(C)C(=O)c1c[nH]c(OC)c(OC)c1=O (stereo not drawn),> 30000,> 30000,inactive,inactive
COc1ccc(C(=O)c2c[nH]c(OC)c(OC)c2=O)cc1,> 30000,> 30000,inactive,inactive
COc1[nH]c(OC)c(C(=O)c2ccc(Cl)cc2)c(=O)c1OC,> 30000,> 30000,inactive,inactive
COc1[nH]cc(C(=O)c2ccc3ccccc3c2)c(=O)c1OC,12800,20700,inactive,inactive
COc1nc(OS(C)(=O)=O)c(C(=O)c2ccc(Cl)cc2)c(OS(C)(=O)=O)c1OC,> 30000,> 30000,inactive,inactive
CCCCC(C)C(=O)c1c(O)nc(OC)c(OC)c1O (stereo not drawn),20,122,inactive,inactive

# More lines, main results first:
IC50 [2] [nM],IC50 [4] [nM],SMILES,Activity [1],Activity [3]
326,> 30000,COc1nc(O)c(C(=O)c2ccc(Cl)cc2)c(O)c1OC,inactive,inactive
492,4080,COc1[nH]cc(C(=O)c2ccc(Oc3ccccc3)cc2)c(=O)c1OC,inactive,inactive
3,4,CCCCCCCCCC(C)C(=O)c1c(O)nc(OC)c(OC)c1O (stereo not drawn),inactive,inactive
8,299,COc1nc(O)c(C(=O)C(C)c2ccccc2)c(O)c1OC (stereo not drawn),inactive,inactive
127,1780,COc1nc(O)c(C(=O)C2CCCCC2)c(O)c1OC,inactive,inactive
96,2580,CCC(C)C(=O)c1c(O)nc(OC)c(OC)c1O (stereo not drawn),inactive,inactive
454,2980,COc1[nH]cc(C(=O)c2cccc(Oc3ccccc3)c2)c(=O)c1OC,inactive,inactive
125,234,CCCCC(CC)C(=O)c1c(O)nc(OC)c(OC)c1O (stereo not drawn),inactive,inactive
8,24,COc1nc(O)c(C(=O)C(C)Cc2ccc(C(C)(C)C)cc2)c(O)c1OC (stereo not drawn),inactive,inactive
112,2330,COc1nc(O)c(C(=O)c2cccc(Oc3ccccc3)c2)c(O)c1OC,inactive,inactive
5,51,COc1nc(O)c(C(=O)C(C)CCC=C(C)C)c(O)c1OC (stereo not drawn),inactive,inactive
795,2750,COc1[nH]cc(C(=O)c2ccc(-c3ccccc3)cc2)c(=O)c1OC,inactive,inactive
630,> 30000,COc1nc(O)c(C(=O)C(c2ccccc2)c2ccccc2)c(O)c1OC,inactive,inactive
